# Most compounds without a hit are left out; they make up all but 1.8% or so of the library.
# M4 PAM: potentiates acetylcholine response at human M4 receptor | activation, % at 3 µM | hit rate 0.4% among 360,000 | CHO-K1 hM4/Gqi5, Fluo-8 calcium fluorescence, ACh EC20; 0% = ACh EC20, 100% = maximal ACh;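 active = activation above its plate's cutoff, the mean activation of sample wells plus 3 SD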
# Target sequence (P08173 whole entry, looked up): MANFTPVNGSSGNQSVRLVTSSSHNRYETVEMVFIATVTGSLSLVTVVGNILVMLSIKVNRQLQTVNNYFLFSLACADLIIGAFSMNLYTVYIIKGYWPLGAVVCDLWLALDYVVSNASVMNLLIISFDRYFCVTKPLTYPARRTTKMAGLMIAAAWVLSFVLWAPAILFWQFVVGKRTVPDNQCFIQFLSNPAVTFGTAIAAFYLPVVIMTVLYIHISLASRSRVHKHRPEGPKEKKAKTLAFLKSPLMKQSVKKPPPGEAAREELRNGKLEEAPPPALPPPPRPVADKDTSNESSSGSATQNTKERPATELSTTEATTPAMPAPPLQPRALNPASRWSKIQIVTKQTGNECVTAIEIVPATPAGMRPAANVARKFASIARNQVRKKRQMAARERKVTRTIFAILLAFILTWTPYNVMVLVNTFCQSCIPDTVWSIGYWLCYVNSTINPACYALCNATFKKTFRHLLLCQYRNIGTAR
# M5 antag: antagonists of human muscarinic M5 receptor (CHRM5) | CHO-hM5 cells, Fluo-8 calcium fluorescence, ACh EC80 | hit rate 0.59% among 360,000 | inhibition, % at 3 µM;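 active = inhibition above a per-plate cutoff, the mean of that plate's test compounds plus 3 SD, cut at about 27% in these data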;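 also: 0% = acetylcholine EC80 with DMSO and 100% = DMSO without agonist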
# M4 antag: blocks acetylcholine activation of human M4 receptor. P08173. CHO-hM4 cells, ACh EC80, Fluo-8 calcium fluorescence. inhibition, % at 3 µM. hit rate 0.73% among 360,000. AID 624125;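 active = inhibition above its plate's cutoff, the mean inhibition of sample wells plus 3 SD, cut at about 27% in these data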;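 also: 0% = acetylcholine EC80 with DMSO and 100% = DMSO without agonist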
# M5 PAM: positive allosteric modulators of human muscarinic M5 receptor | AID 624038 | CHO-K1 hM5, Fluo-8 calcium, ACh EC20 PAM; 0% = ACh EC20, 100% = ACh EC100 | activation, % at 3 µM | hit rate 0.3% among 360,000;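 active = activation above the run cutoff, the mean activation of all test compounds plus 3 SD, cut at about 18% in these data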
#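 Assay system: CHO-K1 hM5 cells. Also added: acetylcholine at EC20 concentration, added after compound. Dosing: 3 µM, single dose. Times: compound preincubation 140 s before EC20 acetylcholine addition. Signal: Fluo-8 calcium fluorescence. Measure: % activation relative to EC20 and EC100 ACh responses. Repeats: singlicate, one well per test compound.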
# CHRM5 agonist: agonists of human muscarinic M5 receptor (CHRM5); P08912; CHO-K1 hM5 cells, Fluo-8 calcium fluorescence; 0% DMSO wells, 100% maximal acetylcholine response; activation, % at 3 µM; hit rate 0.19% among 360,000; AID 624037;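 active = activation above the run's mean over test compounds plus 3 SD, cut at about 23% in these data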;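 also: signal is peak over basal fluorescence ratio across the kinetic read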
# M4 ag: CHRM4 agonism in calcium assay. P08173. CHO-K1 hM4/Gqi5, Fluo-8 calcium fluorescence; vehicle 0%, full acetylcholine response 100%. hit rate 0.14% among 360,000. activation, % at 3 µM. AID 624127;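 active = activation above the run mean over all test wells plus 3 SD, cut at about 32% in these data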;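 also: peak over basal fluorescence ratio per well then scaled between controls; 0% = DMSO wells and 100% = acetylcholine at EC100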
# Active calls of the source: *; ! = a repeat was not active.
SMILES,M4 PAM,M5 antag,M4 antag,M5 PAM,CHRM5 agonist,M4 ag
Cc1nc2cc(NC(=O)N3CCN(c4ccccn4)CC3)ccc2o1,-4,-2,5,-3,1,1
O=C1NC[C@H](c2ccccc2)OC(=O)[C@@H](Cc2ccc(F)cc2)C/C=C\C[C@H]1CC(=O)N(CCO)Cc1ccccc1,-11,17,34*,-37,8,36*
O=C(/C=C/c1ccc(F)cc1)NC(=S)NNC(=O)[C@H]1C[C@@H]1c1ccccc1,-9,29*,8,-13,13,53*
CCc1nc2ccc(C(=O)Nc3cccc(NS(C)(=O)=O)c3)cn2c1N(CC)Cc1cccc(Br)c1,-7,2,6,1,2,0
COc1c(C)cc(C(O)c2ncc(-c3ccccc3F)[nH]2)cc1C (configuration not stated),3,5,-7,-2,3,3
O=C(NN1C(=O)/C(=C/c2ccc(O)cc2)SC1=S)c1cccc(O)c1,-8,11,14,-5,25*,13
Cc1nc2nc(C)c(C)nc2nc1C,3,0,0,2,2,0
CN(C)C1CCCCC=CC(=O)NC1 (configuration not stated),3,6,-3,0,0,0
N#CC1=C(N2CCCCC2)c2cc3c(n2C1=O)CCCC3,-19,13,31*,-3,-5,2
CC(O)CNc1nc2sc3c(c2c(=O)n1CCc1ccccc1)CCCCC3 (configuration not stated),-3,-4,-4,-4,0,7
C[N+]1(CC(=O)OCCCc2ccccc2)CCCCC1,-5,8,-9,-13,-15,1
c1ccc(Nc2ccc3c4c(cccc24)CC3)cc1,-19,37*,33*,-10,27*,27
Cc1cc(C(=O)Nc2c[nH]c(=O)[nH]c2=O)ccc1[N+](=O)[O-],7,0,2,4,1,1
Nc1c(C(=O)NCc2ccccc2)nnn1Cc1ccccc1,4,9,-11,-1,8,6
CCOc1cc(/C=N/NC(=O)Cc2ccc(C(F)(F)F)cc2[N+](=O)[O-])c(Br)cc1OC,9,-8,-14,22*,1,0
CC1(C(=O)Nc2ccc3c(c2)OCO3)CCN1C(=O)C1CCCCC1 (configuration not stated),-2,-6,3,0,1,0
C=CCN(CC=C)C(=O)Nc1ccc2nc(C)sc2c1,21*,-2,-7,1,2,3
CNc1ccc(C=C2C=Cc3ccccc32)cc1,8,2,-5,2,6,3
COc1ccccc1NC(=O)CCNC(=O)C1CCN(S(=O)(=O)c2ccccc2)CC1,0,-2,-21,-1,0,5
Cc1c(C(c2ccccc2O)c2c(C)n(C)n(-c3ccccc3)c2=O)c(=O)n(-c2ccccc2)n1C,13,5,-2,6,0,1
O=[N+]([O-])c1cc2cccnc2c2ncccc12,12*,-3,-9,0,2,1
Cc1cccc(NC(=O)CC2NC3CCCCC3NC2=O)c1 (configuration not stated),1,-5,8,24*,-8,0
CC(C)CCn1nc(C(=O)OCC(=O)NC(C)c2ccccc2)c2ccccc2c1=O (configuration not stated),-1,29*,1,2,-3,0
O=C(Cc1ccc(Cl)cc1Cl)Nc1ccncc1,-1,10,5,-6,2,13
CCN(C(=O)CSc1nc2ccccc2c(=O)n1Cc1ccc(C)cc1)C1CCS(=O)(=O)C1 (configuration not stated),1,5,-1,-1,-4,0
SMILES,M4 PAM,M5 antag,M4 antag,M5 PAM,CHRM5 agonist,M4 ag
Cc1ccccc1NC(=O)CSc1[nH]c(=O)cc(C)c1C#N,-2,-3,-1,3,5,3
CCCCn1nnnc1C(c1ccccc1)N1CCN(C/C=C/c2ccccc2)CC1 (configuration not stated),-15,26,12,-22,-8,1
Cc1cc(C)n(CCCNC(=O)c2ccc3c(c2)NC(=O)CS3)n1,6,2,-4,25*,-12,1
CCOc1ccccc1N(CC(=O)NCC1CCCO1)C(=O)CCC(=O)Nc1ccccn1 (configuration not stated),12,42*,-1,1,-2,1
CN(Cc1ccc(OC(F)F)cc1)C(=O)c1cccc(S(=O)(=O)N2CCN(c3ccccc3)CC2)c1,-13,29*,39*,-45,4,29
O=S1(=O)N[C@@H](Cc2ccccc2)COc2cc(N3CCC[C@@H]3CO)ccc21,-3,-1,8,-7,6,8
S=C(Nc1cccc(Cl)c1Cl)NC1CCN(Cc2ccccc2)CC1,0,-2,9,5,-1,9
COc1cccc(C(C(=O)NC2CCCC2)N2CCN(c3cc(C)ccc3C)CC2)c1OC (configuration not stated),6,-11,-28,3,0,1
O=C(Nc1ccncc1)c1cc(C2CCCCN2C(=O)CCCc2ccccc2)on1 (configuration not stated),-10,8,4,-13,7,18
CCCCNc1c(-c2ccc(OC)c(SC(C)CC)c2)nc2cc(C)ccn12 (configuration not stated),-11,8,31*!,-22,-4,12
COc1cccc(CN2CCC(C)(Oc3cccc(Cl)c3)C2)c1OC (configuration not stated),-5,0,-13,-4,0,4
Brc1ccc(-c2nnc3c4ccccc4nc(N4CCOCC4)n23)cc1,40*,-2,1,6,3,1

# Screening results deposited in PubChem BioAssay by The Scripps Research Institute Molecular Screening Center.
